Reference: PMC4245169 (ACS Chemical Biology, 2014)

Key:
[1] = test system: E. coli 23S rRNA; conditions: cited from earlier work
[2] = test system: E. coli 23S rRNA; experiment: CMCT chemical footprinting of 23S rRNA in intact 70S ribosomes; type: binding; conditions: primer 2180; peptolides and 7b 150 μM, clarithromycin 50 μM
[3] = test system: E. coli whole cell extract (prokaryotic ribosomal preparation); experiment: Cell free translation inhibition, E. coli S30 extract, luciferase reporter; type: biochemical; conditions: read-out: E. coli IC50, average of three independent experiments
Summary of the method: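 Test compound at varying concentrations preincubated 20 min at room temperature with E. coli S30 extract plus all amino acids. Luciferase control template then added and translation run 60 min at 37 °C, stopped on ice 5 min. Luminescence read right after luciferin addition. Triplicates normalised to vehicle control; macrolide positive controls. IC50 by logit regression, averaged over three independent experiments.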

[4] = test system: rabbit reticulocyte whole cell lysate (eukaryotic ribosomal preparation); experiment: Cell free translation inhibition, rabbit reticulocyte lysate; type: biochemical
Summary of the method: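 Nuclease-treated rabbit reticulocyte lysate was preincubated with test compound at varying concentrations and all amino acids for 20 min at room temperature. Luciferase control template was then added, and translation ran at 30 °C for 90 min before stopping on ice for 5 min. Luminescence was read after luciferin addition. Samples were run in triplicate and normalized to vehicle control. IC50 was fit by logit regression and averaged over three independent experiments.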

SMILES	protection of A752 [1]	protection of U1963 from CMCT modification [2]	IC50 [3]	inhibition of eukaryotic translation (in words) ([4]; RRL, controls at 250 μM)	IC50 ([4]; read-out: rabbit retic. IC50, cell free translation, luciferase reporter, average of three independent experiments)
CC[C@H]1OC(=O)[C@H](C)C(=O)[C@H](C)[C@@H](O[C@@H]2O[C@H](C)C[C@H](N(C)C)[C@H]2O)[C@](C)(OC)C[C@@H](C)C(=O)[C@H](C)[C@H]2N(CCCCn3cnc(-c4cccnc4)c3)C(=O)O[C@]12C [TEL, telithromycin]	protected				
CC[C@H]1OC(=O)[C@H](C)[C@@H](O[C@H]2C[C@@](C)(OC)[C@@H](O)[C@H](C)O2)[C@H](C)[C@@H](O[C@@H]2O[C@H](C)C[C@H](N(C)C)[C@H]2O)[C@](C)(OC)C[C@@H](C)C(=O)[C@H](C)[C@@H](O)[C@]1(C)O [clarithromycin 1, clarithromycin]		available to CMCT modification	320 ± 120 nM	inactive	> 250000 nM
